Experimental data: ChEMBL document CHEMBL1145688, “New sesquiterpene hydroquinones from a Taiwanese marine sponge Polyfibrospongia australis” (J Nat Prod, 1997)
Converted amounts (≈) assume the structure as drawn.

Tested on: not listed separately
Experiment: Cytotoxicity against human KB16 cells after 3 days by MTT assay
Type: functional, cell-based
Conditions: KB16, 72 h
Procedure, shortened: (§1)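 Modified MTT colorimetric assay. Cells seeded at 1000 cells/well and exposed to twofold serial dilutions of compound. Incubation ran 6 days for A-549 and 3 days for KB-16 and P-388. MTT (1 mg/mL) was then added for 5 h at 37 °C, formazan dissolved in DMSO, and absorbance read at 540 nm. IC50 is the concentration giving a 50% absorbance reduction versus untreated cells.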

| SMILES | IC50 |
| --- | --- |
| C=C1CCC[C@H]2[C@](C)(Cc3cc(C(=O)OC)cc(OC)c3O)[C@@H](C)CC[C@]12C [POLYFIBROSPONGOL A] | 1.4 µg/mL (≈ 3.62 µM) |
| C=C1CCC[C@H]2[C@](C)(CC3=C(O)C(=O)C=C(OC)C3=O)[C@@H](C)CC[C@]12C [ILIMAQUINONE] | 0.7 µg/mL (≈ 1.95 µM) |
| C=C1CCC[C@H]2[C@](C)(Cc3cc(C(=O)OC)cc(O)c3O)[C@@H](C)CC[C@]12C [DICTYOCERATIN A] | 1.4 µg/mL (≈ 3.76 µM) |
| C=C1CCC[C@H]2[C@](CO)(Cc3cc(C(=O)OC)cc(OC)c3O)[C@@H](C)CC[C@]12C [POLYFIBROSPONGOL B] | 2 µg/mL (≈ 4.97 µM) |
| C=C1CCC[C@H]2[C@](C)(Cc3cc(C(=O)OC)cc(OC(C)=O)c3OC(C)=O)[C@@H](C)CC[C@]12C | 1.8 µg/mL (≈ 3.94 µM) |
| C=C1CCC[C@H]2[C@](COC(C)=O)(Cc3cc(C(=O)OC)cc(OC)c3OC(C)=O)[C@@H](C)CC[C@]12C [POLYFIBROSPONGOL B DIACETATE] | > 50 µg/mL |
| C=C1CCC[C@H]2[C@](C)(Cc3cc(C(=O)OC)cc(OC)c3OC(C)=O)[C@@H](C)CC[C@]12C [POLYFIBROSPONGOL A MONOACETATE] | 2.1 µg/mL |

Tested on: P388
Experiment: Cytotoxicity against mouse P388 cells after 3 days by MTT assay
Type: functional, cell-based
Conditions: P388, 72 h
Procedure, shortened: as §1

| SMILES | IC50 |
| --- | --- |
| C=C1CCC[C@H]2[C@](C)(Cc3cc(C(=O)OC)cc(OC)c3O)[C@@H](C)CC[C@]12C [POLYFIBROSPONGOL A] | 0.7 µg/mL (≈ 1.81 µM) |
| C=C1CCC[C@H]2[C@](C)(CC3=C(O)C(=O)C=C(OC)C3=O)[C@@H](C)CC[C@]12C [ILIMAQUINONE] | 0.2 µg/mL (≈ 0.558 µM) |
| C=C1CCC[C@H]2[C@](C)(Cc3cc(C(=O)OC)cc(O)c3O)[C@@H](C)CC[C@]12C [DICTYOCERATIN A] | 1.4 µg/mL (≈ 3.76 µM) |
| C=C1CCC[C@H]2[C@](CO)(Cc3cc(C(=O)OC)cc(OC)c3O)[C@@H](C)CC[C@]12C [POLYFIBROSPONGOL B] | 1 µg/mL (≈ 2.48 µM) |
| C=C1CCC[C@H]2[C@](C)(Cc3cc(C(=O)OC)cc(OC(C)=O)c3OC(C)=O)[C@@H](C)CC[C@]12C | 1.9 µg/mL (≈ 4.16 µM) |
| C=C1CCC[C@H]2[C@](COC(C)=O)(Cc3cc(C(=O)OC)cc(OC)c3OC(C)=O)[C@@H](C)CC[C@]12C [POLYFIBROSPONGOL B DIACETATE] | > 50 µg/mL |
| C=C1CCC[C@H]2[C@](C)(Cc3cc(C(=O)OC)cc(OC)c3OC(C)=O)[C@@H](C)CC[C@]12C [POLYFIBROSPONGOL A MONOACETATE] | 3.4 µg/mL |

Tested on: A549
Experiment: Cytotoxicity against human A549 cells after 6 days by MTT assay
Type: functional, cell-based
Conditions: A549, 144 h
Procedure, shortened: as §1

| SMILES | IC50 |
| --- | --- |
| C=C1CCC[C@H]2[C@](C)(Cc3cc(C(=O)OC)cc(OC)c3O)[C@@H](C)CC[C@]12C [POLYFIBROSPONGOL A] | 0.6 µg/mL (≈ 1.55 µM) |
| C=C1CCC[C@H]2[C@](C)(CC3=C(O)C(=O)C=C(OC)C3=O)[C@@H](C)CC[C@]12C [ILIMAQUINONE] | 0.4 µg/mL (≈ 1.12 µM) |
| C=C1CCC[C@H]2[C@](C)(Cc3cc(C(=O)OC)cc(O)c3O)[C@@H](C)CC[C@]12C [DICTYOCERATIN A] | 0.7 µg/mL (≈ 1.88 µM) |
| C=C1CCC[C@H]2[C@](CO)(Cc3cc(C(=O)OC)cc(OC)c3O)[C@@H](C)CC[C@]12C [POLYFIBROSPONGOL B] | 1 µg/mL (≈ 2.48 µM) |
| C=C1CCC[C@H]2[C@](C)(Cc3cc(C(=O)OC)cc(OC(C)=O)c3OC(C)=O)[C@@H](C)CC[C@]12C | 1.5 µg/mL (≈ 3.29 µM) |
| C=C1CCC[C@H]2[C@](COC(C)=O)(Cc3cc(C(=O)OC)cc(OC)c3OC(C)=O)[C@@H](C)CC[C@]12C [POLYFIBROSPONGOL B DIACETATE] | > 50 µg/mL |
| C=C1CCC[C@H]2[C@](C)(Cc3cc(C(=O)OC)cc(OC)c3OC(C)=O)[C@@H](C)CC[C@]12C [POLYFIBROSPONGOL A MONOACETATE] | 3.1 µg/mL |
